High-throughput results deposited in PubChem by several laboratories.
Compounds with a hit are over-represented: about 2.3% of the library has one in this group of screens.
NPY Y1 blocker: blocks the human neuropeptide Y Y1 receptor | P25929 | HEK293-CNG Y1 cells, membrane potential fluorescence; NPY at EC95, then isoproterenol | inhibition, % at 3.6 µM | 1% of 200,000 active | AID 1040;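 active = inhibition above the campaign mean inhibition of all tested compounds plus 3 SD, cut at about 20% in these data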
Target sequence (P25929 whole entry, looked up): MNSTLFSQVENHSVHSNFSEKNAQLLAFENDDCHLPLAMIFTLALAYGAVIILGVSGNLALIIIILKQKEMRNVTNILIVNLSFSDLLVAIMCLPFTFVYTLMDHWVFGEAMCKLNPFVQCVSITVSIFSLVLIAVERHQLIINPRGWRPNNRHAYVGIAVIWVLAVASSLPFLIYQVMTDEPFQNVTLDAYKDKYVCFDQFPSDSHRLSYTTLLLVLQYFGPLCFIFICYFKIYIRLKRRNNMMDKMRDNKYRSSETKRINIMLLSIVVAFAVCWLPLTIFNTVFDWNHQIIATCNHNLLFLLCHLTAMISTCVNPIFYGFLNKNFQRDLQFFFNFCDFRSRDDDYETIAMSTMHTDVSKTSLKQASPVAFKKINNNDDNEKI
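Material: Y1- and CNG-channel-expressing HEK293 cells / Probe or stimulus: NPY 25 nM then isoproterenol 1 µM plus Ro 20-1724 25 µM / Doses: 3.6 µM single dose, DMSO 0.4% / Schedule: compound incubation 1 h at room temperature, readout 45 min post-stimulation / Signal: membrane potential fluorescence / Benchmarks: isoproterenol-only wells as full block versus NPY-plus-isoproterenol wells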
NPY1 pot ag: potentiators or agonists of human neuropeptide Y receptor Y1. P25929. NPY-Y1 expressing cells, potentiator/agonist activation. activation, % at 3.6 µM. 0.37% of 220,000 active; in the data active = activation above about 33%, passing the limit was not always enough;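 note: cells stimulated with NPY at EC10 then isoproterenol at EC100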
Tb hexokinase: T. brucei hexokinase 1 inhibition | recombinant TbHK1, G6PDH-coupled NADH A340 | inhibition, % at 10 µM | 0.11% of 220,000 active;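 active = inhibition of 50% or more in the single-dose primary screen; inactive = inhibition below 50%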
NPY Y2 blocker: blocks the human neuropeptide Y Y2 receptor | P49146 | NPY-Y2 expressing cells, antagonist mode | inhibition, % at 2.7 µM | 0.99% of 140,000 active | AID 793; in the data active = inhibition above about 17%
Calpain2 inh: blocks pig calpain II enzyme activity | inhibition, % at 16 µM | purified calpain II, fluorogenic peptide substrate, 30 min | 0.37% of 220,000 active;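 active = inhibition above about 50%, limit read from the data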
NPY-Y2 PAM-ag: human NPY-Y2 potentiation or agonism, primary screen; activation, % at 3.6 µM; P49146; cells expressing NPY-Y2, potentiator/agonist read-out; 0.45% of 220,000 active; in the data active = activation above about 27%;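 note: cells stimulated with NPY near EC25 plus isoproterenol at EC100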
Of the large screens only hits and unclear results are named; the others gave an inactive call.

CCCN(c1ccc(C(C)C)cc1)S(=O)(=O)c1c(C)noc1C	NPY Y1 blocker 22, NPY Y2 blocker 28
CN(C)S(=O)(=O)c1ccc(Cl)c(NC(=O)COC(=O)/C=C/c2ccco2)c1	none (no result: NPY Y2 blocker)
O=C(/C=C/c1cccc2ccccc12)NCCC1=CCCCC1	NPY Y1 blocker 32.2, NPY Y2 blocker 21.6
Cc1ccc(NCC(=O)N/N=C/c2c[nH]c3ccccc23)cc1	Calpain2 inh 70 (no result: NPY Y2 blocker)
COc1ccc2c(c1)C(=O)CC(O)(C(F)F)O2 (configuration not stated)	Calpain2 inh 50.6 (no result: NPY Y1 blocker, NPY Y2 blocker)
CCOCCCNC(=O)C(c1ccc(Cl)cc1)N1CCC2(CC1)OCCO2 (configuration not stated)	NPY1 pot ag 31.9, NPY-Y2 PAM-ag 36.2
O=S(=O)(c1ccccc1)N(CC1CO1)c1cccc2ccccc12 (configuration not stated)	none (no result: NPY Y2 blocker)
CC(C)S(=O)(=O)N1CCCC(C(=O)c2cccc(Cl)c2)C1 (configuration not stated)	none (no result: NPY Y2 blocker)
O=C(Nc1ccc(S(=O)(=O)Nc2ncccn2)cc1)c1ccc2ncsc2c1	none (no result: NPY Y1 blocker, NPY Y2 blocker)
COc1ccc(C(c2c[nH]c3ccccc23)c2c[nH]c3ccccc23)cc1O	NPY1 pot ag 32.4, NPY-Y2 PAM-ag 38.5
CC(C)(C)c1nn(-c2ccccc2)c2[nH]c(=O)c(CNc3ccc4c(c3)OCCO4)cc12	NPY1 pot ag 54.1, NPY-Y2 PAM-ag 38.6
CCN(CC)C(=O)c1cc2c(=O)n3ccccc3nc2s1	none
Cc1cc2c(OCC(O)CN3CCCC3)cccc2[nH]1 (configuration not stated)	NPY1 pot ag 110.2, NPY-Y2 PAM-ag 99.5 (no result: NPY Y2 blocker)
c1csc(CNc2nc(-c3cccs3)nc3ccccc23)c1	none (no result: NPY Y2 blocker)
CCN1CCN(C2=CC3=CC(=C(C#N)C#N)CCC3CC2)CC1 (configuration not stated)	Calpain2 inh 60.6 (no result: NPY Y2 blocker)
O=C(NC(=S)N1CCCCCC1)c1ccc(Cl)cc1Cl	none (no result: NPY Y2 blocker)
Cc1ccc(-c2nc(C#N)c(NCc3cccc4c3OCO4)o2)cc1	NPY Y1 blocker 28.4, NPY Y2 blocker 21.5
CCCCNC(=O)c1onc(CSc2ccccc2CC)c1C(=O)O	NPY Y1 blocker 21.1
CN1CCN(NC(=O)c2ccc(S(=O)(=O)N3CC4(C)CC3CC(C)(C)C4)cc2)CC1 (configuration not stated)	none (no result: NPY Y1 blocker, NPY Y2 blocker)
COc1ccc(Cc2nc(C(=O)Nc3ccc(Cl)cc3)cs2)cc1	NPY Y1 blocker 24.0, NPY Y2 blocker 19.1
COc1ccccc1C(CC(=O)c1ccccc1)CC(=O)c1ccccc1	NPY Y1 blocker 21 (no result: NPY Y2 blocker)
CC(=O)Nc1ccc(Nc2cc(C)nc3c(-c4ccccc4)cnn23)cc1	none
CCOC(=O)c1ccc(NC(=O)Cn2c(-c3nonc3N)nc3ccccc32)cc1	Calpain2 inh 58.9 (no result: NPY Y2 blocker)
O=C(OCCN1C(=O)c2ccccc2C1=O)c1cc(=O)[nH]c2ccccc12	none
Cn1c(NCc2ccco2)nc2c1c(=O)n(Cc1ccc(Br)cc1)c(=O)n2C	Calpain2 inh 71
CCn1c(SCC(=O)N/N=C/c2c[nH]c3ccccc23)nnc1-c1ccc(C(C)(C)C)cc1	NPY1 pot ag 49, NPY-Y2 PAM-ag 44
O=C(CNC(=S)N(Cc1ccccc1)Cc1cccnc1)NC1CCCC1	none
c1ccc(CCN(Cc2ccccc2)C2CCN(C3CCCC3)CC2)cc1	NPY Y1 blocker 21.4 (no result: NPY Y2 blocker)
O=c1[nH]nc(SCc2nc3ccccc3s2)n1C1CC1	none (no result: NPY Y2 blocker)
O=C(O)c1cc(/C=C/c2ccc(N3CCOCC3)c([N+](=O)[O-])c2)nc2ccccc12	NPY1 pot ag 53.5, NPY-Y2 PAM-ag 77.6 (no result: NPY Y1 blocker, NPY Y2 blocker)
O=C1CSC(c2cn(-c3ccccc3)nc2-c2cc3ccccc3oc2=O)N1Cc1ccccc1 (configuration not stated)	none
O=C1CCC(CCC(=O)N2CCCC(C(=O)c3cccc(C(F)(F)F)c3)C2)=NN1 (configuration not stated)	none (no result: NPY Y2 blocker)
Cc1noc(C)c1CSc1nc2ccccc2c(=O)n1-c1ccccc1	NPY Y1 blocker 24, NPY Y2 blocker 18
CC(C)(C)NCC(O)COc1cccc2c1C[C@H](O)[C@H](O)C2 (some centres not stated)	NPY1 pot ag 117.8, NPY-Y2 PAM-ag 102.0
C=CCn1c(SCc2c(C)noc2C)nc2ccccc2c1=O	NPY Y1 blocker 64, NPY Y2 blocker 29
COc1ccc(-c2csc3ncnc(Cl)c23)cc1	none (no result: NPY Y2 blocker)
Cc1[nH]c2ccccc2c1/C=N/Nc1ccccc1[N+](=O)[O-]	NPY1 pot ag 106.9, NPY-Y2 PAM-ag 101.4 (no result: NPY Y2 blocker)
O=C(CCn1c(=O)[nH]c2ccsc2c1=O)NCc1ccc(F)cc1	Calpain2 inh 51.8 (no result: NPY Y2 blocker)
COc1ccc(Cl)cc1C(=O)NNC(=O)CSc1nnnn1C	none (no result: NPY Y2 blocker)
COc1ccc([C@H](C)NC[C@H](O)c2ccc(O)c(NC=O)c2)cc1	NPY1 pot ag 58.6, NPY-Y2 PAM-ag 79.4 (no result: NPY Y2 blocker)
COc1ccc(Nc2nc(N3CCCCC3)nc3ccccc23)c(OC)c1	NPY Y1 blocker 41, NPY Y2 blocker 50
CCc1cccc(CC)c1NC(=S)Nc1ccccc1	none (no result: NPY Y2 blocker)
Cc1cc(C(=O)OCC(=O)c2cccs2)c2ccccc2n1	none (no result: NPY Y2 blocker)
COc1ccc(OC)c2sc(N(CCN(C)C)C(=O)c3cc(Cl)sc3Cl)nc12	NPY1 pot ag 90, NPY-Y2 PAM-ag 79 (no result: NPY Y2 blocker)
Cc1[nH]c2ccccc2c1/C=N/NS(=O)(=O)c1ccccc1	none (no result: NPY Y2 blocker)
COc1ccc(NC(=O)C2=CCN(S(=O)(=O)c3ccccc3)CC2)cc1OC	none (no result: NPY Y1 blocker, NPY Y2 blocker)
Cn1c(=O)n(C)c2cc([N+](=O)[O-])c(N3CCN(CCO)CC3)cc21	Calpain2 inh 66.4 (no result: NPY Y2 blocker)
CCOC(=O)N1CCN(CC(O)COc2c(OC)cccc2OC)CC1 (configuration not stated)	none
COC(=O)Cn1c2ccc(F)cc2c2nc(C)sc21	none
COc1cccc(CNC(=O)Cc2c(C(=O)O)[nH]c3ccccc23)c1	none
COc1ccccc1N=c1oc2cc(O)ccc2cc1C(=O)NCC1CCCO1 (configuration not stated)	NPY Y1 blocker 24.2, NPY Y2 blocker 20.8
CCc1cc(C(=O)c2ccc(C)cc2)c(NC(=O)CCl)s1	NPY1 pot ag 42, NPY-Y2 PAM-ag 35
CC1=CC(C)(C)N(C(=O)CSc2nnc(N)s2)c2c(C)cc(C)cc21	NPY1 pot ag 69.6
COc1cccc(/C=N/NC(=O)Cn2cnc3c2c(=O)n(C)c(=O)n3C)c1	none (no result: NPY Y1 blocker, NPY Y2 blocker)
CN(C)/C=C(\C=O)c1ccc(Cl)cc1Cl	none (no result: NPY Y2 blocker)
O=C(C1=NN[C@@H]2C(=O)N(c3cccc(C(F)(F)F)c3)C(=O)[C@H]12)c1cnccn1	none (no result: NPY Y1 blocker, NPY Y2 blocker)
CCOC(=O)c1c2c(c(=S)n(-c3ccccc3)c1N)CCC2	Calpain2 inh 51.3
Cc1cc(C)c(C(=O)CSc2nnc(N)s2)c(C)c1	none (no result: NPY Y2 blocker)
C1CCN(c2nc(N3CCCCC3)nc(N3CCNCC3)n2)CC1	NPY1 pot ag 103, NPY-Y2 PAM-ag 96
Nc1ccc(Nc2ccccc2)c(Cl)c1	none
